Values after ≈ are worked out from the molar mass of the structure shown. Square brackets hold non-standard residues; d marks the D form. Peptide text beside a SMILES is read from it. d2Nal = N[C@H](Cc1ccc2ccccc2c1)C(=O)O
Key:
Format in all cases: functional
Rattus norvegicus [1] = organism: Rattus norvegicus; test: In vitro histamine releasing activity determined with peritoneal mast cells from male Sprague-Dawley rats.; details: Mast cell, read-out: ED50 (the source's name)
Rattus norvegicus [2] = organism: Rattus norvegicus; test: Antiovulatory activity expressed as the percentage of rats blocked at 50 ug
In short: (§1)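 Female Sprague-Dawley rats dosed in a 40% propane-1,2-diol/0.9% saline vehicle in a standard antiovulatory assay. The read-out is ovulation block, reported as the percentage of n rats not ovulating at x μg of analogue.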

Rattus norvegicus [3] = organism: Rattus norvegicus; test: Antiovulatory activity expressed as the percentage of rats blocked at 6 ug; in short: as §1
Rattus norvegicus [4] = organism: Rattus norvegicus; test: Antiovulatory activity expressed as the percentage of rats blocked at 12 ug; in short: as §1
Rattus norvegicus [5] = organism: Rattus norvegicus; test: Antiovulatory activity expressed as the percentage of rats blocked at 0.5 ug; in short: as §1

SMILES	EC50 (Rattus norvegicus [1]) [µg/mL]	Rats blocked (Rattus norvegicus [2]) [%]	Rats blocked (Rattus norvegicus [3]) [%]	Rats blocked (Rattus norvegicus [4]) [%]	Rats blocked (Rattus norvegicus [5]) [%]
CC(=O)N[C@H](Cc1ccc2ccccc2c1)C(=O)N[C@H](Cc1ccccc1)C(=O)N[C@H](CN[C@@H](CO)C(=O)N[C@@H](Cc1ccc(O)cc1)C(=O)N[C@H](CCCN=C(N)N)C(=O)N[C@@H](Cc1ccccc1)C(=O)N[C@@H](CCCN=C(N)N)C(=O)N1CCC[C@H]1C(=O)N[C@H](C)C(=O)O)Cc1ccccc1	0.43 (≈ 0.304 µM)	0	–	–	–
CC(=O)N[C@H](Cc1ccc2ccccc2c1)C(=O)N[C@H](Cc1ccccc1)C(=O)N[C@H](Cc1ccccc1)C(=O)N[C@@H](CO)C(=O)N[C@@H](Cc1ccc(O)cc1)C(=O)N[C@@H](CCCCN)CN(C(C)=O)[C@@H](Cc1ccccc1)C(=O)N[C@@H](CCCN=C(N)N)C(=O)N1CCC[C@H]1C(=O)N[C@H](C)C(=O)O	1.5 (≈ 1.05 µM)	33	–	–	–
CC(=O)N[C@H](Cc1ccc2ccccc2c1)C(=O)N[C@H](CN[C@H](Cc1ccccc1)C(=O)N[C@@H](CO)C(=O)N[C@@H](Cc1ccc(O)cc1)C(=O)N[C@H](CCCN=C(N)N)C(=O)N[C@@H](Cc1ccccc1)C(=O)N[C@@H](CCCN=C(N)N)C(=O)N1CCC[C@H]1C(=O)N[C@H](C)C(=O)O)Cc1ccccc1	0.35 (≈ 0.247 µM)	0	–	–	–
CCN(CC)[C@H](Cc1ccc2ccccc2c1)C(=O)N[C@H](Cc1ccccc1)C(=O)N[C@H](Cc1ccccc1)C(=O)N[C@@H](CO)C(=O)N[C@@H](Cc1ccc(O)cc1)C(=O)N[C@H](CCCN=C(N)N)C(=O)N[C@@H](Cc1ccccc1)C(=O)N[C@@H](CCCN=C(N)N)C(=O)N1CCC[C@H]1C(=O)N[C@H](C)C(=O)O	0.45 (≈ 0.312 µM)	–	0	–	–
CC(=O)N[C@H](Cc1ccc2ccccc2c1)C(=O)N[C@H](Cc1ccccc1)C(=O)N[C@H](Cc1ccccc1)C(=O)N[C@@H](CO)CN(C(C)=O)[C@@H](Cc1ccc(O)cc1)C(=O)N[C@H](CCCN=C(N)N)C(=O)N[C@@H](Cc1ccccc1)C(=O)N[C@@H](CCCN=C(N)N)C(=O)N1CCC[C@H]1C(=O)N[C@H](C)C(=O)O	0.45 (≈ 0.309 µM)	0	–	–	–
CCN[C@H](Cc1ccc2ccccc2c1)C(=O)N[C@H](Cc1ccccc1)C(=O)N[C@H](Cc1ccccc1)C(=O)N[C@@H](CO)C(=O)N[C@@H](Cc1ccc(O)cc1)C(=O)N[C@H](CCCN=C(N)N)C(=O)N[C@@H](Cc1ccccc1)C(=O)N[C@@H](CCCN=C(N)N)C(=O)N1CCC[C@H]1C(=O)N[C@H](C)C(=O)O	0.34 (≈ 0.24 µM)	–	17	–	–
CC(=O)N[C@H](Cc1ccc2ccccc2c1)C(=O)N[C@H](Cc1ccccc1)C(=O)N[C@H](Cc1ccccc1)C(=O)N[C@@H](CO)C(=O)N[C@H](CN[C@H](CCCN=C(N)N)C(=O)N[C@@H](Cc1ccccc1)C(=O)N[C@@H](CCCN=C(N)N)C(=O)N1CCC[C@H]1C(=O)N[C@H](C)C(=O)O)Cc1ccc(O)cc1	1.5 (≈ 1.06 µM)	–	–	100	–
CC(=O)N[C@H](CN[C@H](Cc1ccccc1)C(=O)N[C@H](Cc1ccccc1)C(=O)N[C@@H](CO)C(=O)N[C@@H](Cc1ccc(O)cc1)C(=O)N[C@H](CCCN=C(N)N)C(=O)N[C@@H](Cc1ccccc1)C(=O)N[C@@H](CCCN=C(N)N)C(=O)N1CCC[C@H]1C(=O)N[C@H](C)C(=O)O)Cc1ccc2ccccc2c1	1.5 (≈ 1.06 µM)	0	–	–	–
CC(=O)N[C@H](Cc1ccc2ccccc2c1)C(=O)N[C@H](Cc1ccccc1)C(=O)N[C@H](Cc1ccccc1)C(=O)N[C@@H](CO)CN[C@@H](Cc1ccc(O)cc1)C(=O)N[C@H](CCCN=C(N)N)C(=O)N[C@@H](Cc1ccccc1)C(=O)N[C@@H](CCCN=C(N)N)C(=O)N1CCC[C@H]1C(=O)N[C@H](C)C(=O)O	0.19 (≈ 0.134 µM)	–	–	63	–
CC(=O)N[C@H](Cc1ccc2ccccc2c1)C(=O)N[C@H](Cc1ccccc1)C(=O)N[C@H](Cc1ccccc1)C(=O)N[C@@H](CO)C(=O)N[C@@H](Cc1ccc(O)cc1)C(=O)N[C@H](CCCN=C(N)N)C(=O)N[C@@H](Cc1ccccc1)C(=O)N[C@@H](CCCN=C(N)N)C(=O)N1CCC[C@H]1C(=O)N[C@H](C)C(N)=O (Ac-[d2Nal][dF][dF]SY[dR]FRP[dA]-NH2)	0.11 (≈ 0.077 µM)	–	–	–	56
CC(=O)N[C@H](Cc1ccc2ccccc2c1)C(=O)N[C@H](Cc1ccccc1)C(=O)N[C@H](Cc1ccccc1)C(=O)N[C@@H](CO)C(=O)N[C@@H](Cc1ccc(O)cc1)C(=O)N[C@H](CCCN=C(N)N)C(=O)N[C@@H](Cc1ccccc1)C(=O)N[C@@H](CCCN=C(N)N)C(=O)N1CCC[C@@H]1CN(C(C)=O)[C@H](C)C(=O)O	0.28 (≈ 0.192 µM)	100	–	75	–
CC(=O)N[C@H](Cc1ccc2ccccc2c1)C(=O)N[C@H](Cc1ccccc1)C(=O)N[C@H](Cc1ccccc1)C(=O)N[C@@H](CO)C(=O)N[C@@H](Cc1ccc(O)cc1)C(=O)N[C@@H](CCCCN)CN[C@@H](Cc1ccccc1)C(=O)N[C@@H](CCCN=C(N)N)C(=O)N1CCC[C@H]1C(=O)N[C@H](C)C(=O)O	1.9 (≈ 1.37 µM)	60	–	–	–
CC(=O)N[C@H](Cc1ccc2ccccc2c1)C(=O)N[C@H](Cc1ccccc1)C(=O)N[C@H](Cc1ccccc1)C(=O)N[C@@H](CO)C(=O)N[C@@H](Cc1ccc(O)cc1)C(=O)N[C@H](CCCN=C(N)N)C(=O)N[C@H](CN[C@@H](CCCN=C(N)N)C(=O)N1CCC[C@H]1C(=O)N[C@H](C)C(=O)O)Cc1ccccc1	0.46 (≈ 0.325 µM)	0	–	–	–
CC(=O)N[C@H](Cc1ccc2ccccc2c1)C(=O)N[C@H](Cc1ccccc1)C(=O)N[C@H](Cc1ccccc1)C(=O)N[C@@H](CO)C(=O)N[C@@H](Cc1ccc(O)cc1)C(=O)N[C@H](CCCN=C(N)N)C(=O)N[C@@H](Cc1ccccc1)C(=O)N[C@@H](CCCN=C(N)N)C(=O)N1CCC[C@@H]1CN[C@H](C)C(=O)O	0.21 (≈ 0.148 µM)	–	44	92	–
CC(=O)N[C@H](Cc1ccc2ccccc2c1)C(=O)N[C@H](Cc1ccccc1)C(=O)N[C@H](Cc1ccccc1)C(=O)N[C@@H](CO)C(=O)N[C@@H](Cc1ccc(O)cc1)CN(C(C)=O)[C@H](CCCN=C(N)N)C(=O)N[C@@H](Cc1ccccc1)C(=O)N[C@@H](CCCN=C(N)N)C(=O)N1CCC[C@H]1C(=O)N[C@H](C)C(=O)O	4 (≈ 2.74 µM)	0	–	–	–
